High-throughput results deposited in PubChem by several laboratories.
The full list was thinned out, with hits kept by preference.
Hsp70 act = Hsp70 transcriptional activators, primary screen, cell-based, HeLa, Hsp70 promoter luciferase, luminescence, 10 µM. HeLa Hsp70 promoter luciferase reporter; scaled: vehicle 0, proteasome-inhibitor control 100%. activation, % at 10 µM. 200,000 tested, 0.04% active. AID 1203, 2008;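 active means activation above the mean across all tested compounds plus 3 SD, cutoff set per campaign, cut at about 5.5% in these data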;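 further: 100% = MG132 at 30 µM as the positive control and 0% = DMSO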
HSF1 inhib = HSF1 inhibitors in luciferase reporter cells, primary screen, cell-based, NIH3T3, luminescence | NIH3T3-HGL HSE-luciferase, MG132-induced, luminescence 8 h; active compounds read low | activity change, negative = inhibition, % at 7.5 µM (by protocol) | 300,000 tested, 0.77% active | AID 2098, 2009;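 active means more than half of replicate wells show activity change below -50%, luminescence cut by over half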;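 further: luciferase reports HSF-1 transcriptional activity via heat shock element; 0% = median of DMSO wells and -100% = zero luminescence signal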
HSF1 activator = HSF-1 activators, primary screen, NIH3T3-HGL cells, MG132 stress, luminescence, single point | NIH3T3-HGL HSF-1 luciferase reporter, 8 h; 100% = twice DMSO control signal | activation, % at 9 µM | 300,000 tested, 1.7% active;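 active means mean replicate activation of at least 50% with a set share of replicates each reaching 50%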;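 further: 0% = median of the neutral control wells and 100% = twice that signal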
L major viab = Leishmania major promastigote growth inhibition, primary screen; Leishmania major promastigotes, resazurin fluorescence viability; inhibition, % at 10 µM; 200,000 tested, 9% active; AID 1063, 2008; in the data active means inhibition above about 50%;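 further: promastigotes grown with compound for 44 hours at 28 °C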
T cruzi inh = inhibitors of intracellular T. cruzi growth, primary screen, luminescence, NIH3T3 host cells; T. cruzi beta-gal in NIH3T3, 90 h; inhibition, % (no concentration beside the values); 300,000 tested, 1.4% active; AID 1885, 2009;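 active means mean inhibition across valid replicates above about 55%, limit read from the data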;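 further: signal also drops with host cell toxicity which is not excluded here; 0% = plate median of DMSO wells and 100% = zero luminescence signal; higher percent means less beta-gal luminescence so fewer parasites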
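Test system: β-gal T. cruzi (Tulahuen C4) inside NIH/3T3 cells / Quantity: 5,000 cells/well / Measured by: luminescence from GalScreen with 0.05% NP40, read after 60 min / Medium: DMEM plus 2% FBS / Measure: parasite load inhibition, % / Reagent: Tulahuen C4 trypomastigotes, 5000/well / Schedule: co-culture of at least 90 h after 3 h attachment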
Active calls of the source: *; . = no result given.

SMILES	Hsp70 act	HSF1 inhib	HSF1 activator	L major viab	T cruzi inh
O=c1[nH]c(COc2ccc(Cl)cc2Cl)nc2ccccc12	.	57	85*	.	8
Cc1cccc(Cl)c1OCCCCn1ccnc1	0	-7	-6	98*	66*
NC(=O)CC(NC(=O)c1cccc(Br)c1)c1ccc(N2CCN(c3ccccn3)CC2)c([N+](=O)[O-])c1 (centres undefined)	.	-11	-22	.	-20
Cc1[nH]n(-c2ncc(-c3ccc(Cl)cc3)s2)c(=O)c1C(c1ccc(Cl)cc1)C(C#N)C#N (centres undefined)	0	10	19	99*	-6
COc1ccc(NC(=S)NC(NC(=O)c2cccc3ccccc23)C(Cl)(Cl)Cl)c([N+](=O)[O-])c1 (centres undefined)	0	13	17	27	68*
O=C(COC(=O)COc1cccc(Br)c1)Nc1c(Cl)cccc1Cl	0	6	54*	-7	-35
NNC(=O)Cn1c2ccccc2c2ccccc21	.	-2	-5	.	1
Cc1ccccc1CN1C(=O)Nc2ccccc2C(=O)N1C(C)(C)C	0	-7	10	-2	-19
Cc1ccc(-n2c(C)cc(/C=c3/sc4nc5ccccc5n4c3=O)c2C)cc1	0	-82*	-85	0	37
CN(C)CCCCNCCCNC(=O)/C=N\O	0	26	62*	-3	2
Cc1nn(-c2ccccc2)c(Cl)c1C1C(C#N)=C(N)Oc2n[nH]c(C)c21 (centres undefined)	0	7	13	39	-14
Cc1noc2ncnc(Sc3c(Cl)cccc3Cl)c12	0	27	38	35	39
Cc1cccc(C)c1NC(=O)C(=O)NCC1CCCN1S(=O)(=O)c1cccs1 (centres undefined)	.	4	-10	.	-2
CC(=O)Nc1sc2c(c1C(N)=O)CCN(Cc1ccccc1)C2	.	3	12	.	17
COc1cc(/C=N/NC(=O)c2ccc([N+](=O)[O-])cc2Cl)cc(Br)c1O	0	5	46	2	0
CC(C)CCNc1nc2c(cc1C#N)COC(C)(C)C2	0	1	-14	-1	5
O=C(O)CC1c2ccccc2CCN1S(=O)(=O)c1cccs1 (centres undefined)	.	-7	-3	.	-18
CCC(Sc1nc2ccc(N)cc2s1)C(=O)Nc1nccs1 (centres undefined)	0	-8	-2	55*	-1
CCCCNC(=O)C1CCC(CNc2nc(=S)[nH]c3ccccc23)CC1 (centres undefined)	0	-4	-5	5	9
O=C(CN1CCCC1)Nc1cccc(Cl)c1Cl	.	3	2	.	-8
CCOC(=O)C1(CCOc2ccccc2)CCN(Cc2ccc(CO)o2)CC1	0	-2	5	62*	6
COc1ccc(O)c(C(=O)/C=C/c2cc3ccccc3o2)c1	0	18	17	4	-21
Cc1ccccc1C(=O)NCCOc1ccccc1Cl	.	43	70*	.	-6
O=C(c1cccc(F)c1)N1CCC(N2CCOCC2)CC1	0	2	0	62*	-8
COc1ccc(/C(N)=N/OC(=O)c2ccc3c(c2)OCO3)cc1OC	1	-1	5	9	57*
SMILES	Hsp70 act	HSF1 inhib	HSF1 activator	L major viab	T cruzi inh
Cc1ccc(C(=O)NC2CC3CCCC(C2)N3C(=S)NCc2ccco2)cc1 (centres undefined)	0	15	24	3	-2
CCOC(=O)Nc1ccc2c(c1)N(C(=O)CCN(C)C)c1ccccc1S2	0	19	36	11	85*
Cc1ccc(Nc2nc(-c3cccnc3)nc3ccccc23)cc1	.	-8	19	.	52
Clc1ncnc2scc(-c3ccc(Br)cc3)c12	0	3	-13	94*	-37
CCc1ccc(NC(=O)C[n+]2cc(-c3ccc(C)cc3)n3c2CCC3)cc1	.	0	5	.	12
CCNS(=O)(=O)c1ccc(CCC(=O)N2CCN(c3ccccc3)CC2)cc1	.	2	-2	.	7
COc1ccccc1CNc1ccc2c(c1)CCC2	.	-22	-32	.	55*
COc1ccc([N+](=O)[O-])cc1NC(=O)c1cn(-c2ccc(Cl)cc2)c(=O)c2ccccc12	0	-1	16	60*	4
COc1cccc(Nc2nc(-c3cccs3)nc3ccccc23)c1	0	-9	8	99*	37
Cc1ccc(/C=N/N(Cc2ccccc2)c2ccccc2)o1	0	60	106*	2	6
O=C1C=C(Nc2ccccc2)c2ccccc2C1=O	0	47	49	100*	-17
CCc1cccc(NC(=O)CSc2nnc(Cc3ccc(OC)cc3)c(=O)[nH]2)c1	.	1	-3	.	-2
Cc1ccc(CCNC(=O)CNC(=S)N(Cc2ccccc2)Cc2cccnc2)cc1	0	8	3	7	72*
NCCCCC(NC(=O)C1CCCN1C(=O)C1CSSCC(N)C(=O)NC(Cc2ccc(O)cc2)C(=O)NC(Cc2ccccc2)C(=O)NC(CCC(N)=O)C(=O)NC(CC(N)=O)C(=O)N1)C(=O)NCC(N)=O (centres undefined)	0	.	.	-4	.
O=C(NC1CCCCC1)C(Cc1ccccc1)NS(=O)(=O)c1cccs1 (centres undefined)	0	-3	-15	1	8
O=C(CNC(=O)c1cccc(Br)c1)N/N=C/c1cn[nH]c1-c1ccccc1	0	-2	14	67*	-6
CCC(C)[C@H]1COCCS(=O)(=O)N1Cc1ccc(Cl)cc1Cl (some centres undefined)	.	6	-1	.	-4
O=C(Nc1ccc([N+](=O)[O-])cc1)Nc1ccc(N2CCOCC2)c2nonc12	0	-7	9	98*	71*
CCCCCCCn1c2c(c(=N)c3c1CCC3)CCCC2	0	13	7	100*	59*
CCCCC(=O)NC(c1ccc(C(C)C)cc1)c1ccc2cccnc2c1O (centres undefined)	.	-36	-43	.	44
Cc1ccc(OCC(=O)NC(=S)Nc2ccc(Br)cn2)cc1	.	-6	0	.	1
CCOC(=O)N1CCC(N(CCN(C)C)C(=S)Nc2cccc(OC)c2)CC1	0	2	15	6	-4
Cc1ccc(C)c(NC(NC(=O)c2ccccn2)C(Cl)(Cl)Cl)c1 (centres undefined)	-1	1	20	6	-4
Cc1ccc(NS(=O)(=O)c2ccc(C(=O)N3CCN(S(=O)(=O)c4ccccc4)CC3)cc2)cc1	.	3	8	.	1
CCCCC(=O)NC1(C(F)(F)F)NC(=O)N(C)C1=O (centres undefined)	.	.	.	.	-17
O=C(NCc1ccccc1)C(c1ccc(F)cc1)N(C(=O)c1csnn1)C1CC1 (centres undefined)	.	2	-4	.	-4
